Reference: ChEMBL document CHEMBL3244282, “Synthesis and evaluation of bis-dipeptide and bis-tripeptide analogues of actinomycin D” (1978)
The source made the active and inactive calls. The rule behind the calls is not given here. Starred links: 1 amine or outer side, 2 acyl side, 3 side chain; linkers in the order of their positions; H or OH if unused. Positions of bridges follow the written chain, without caps; N, C: chain ends. Non-standard residues stand in square brackets, D forms with d. Residues, ends and D or L forms follow the SMILES beside them. Chains are numbered I, II in the order given. Actinocin(1to9) = Cc1c2oc3c(C)ccc(C(=O)[*:2])c3nc-2c(C(=O)[*:1])c(N)c1=O; NMeV = CN[C@H](C(=O)O)C(C)C; Sar = CNCC(=O)O

Columns and labels:
Calf thymus DNA [1] = test: Binding affinity to calf thymus DNA assessed as hypochromic shift after 30 mins by spectral analysis; format: nucleic-acid assay; details: Bos taurus
Calf thymus DNA [2] = test: Binding affinity to calf thymus DNA assessed as bathochromic shift after 30 mins by spectral analysis; format: nucleic-acid assay; details: Bos taurus
P388 = test: Antitumor activity against mouse P388 cells allografted in CD2F1 mouse assessed as increase in life span at 25 mg/kg administered daily for 9 days; format: functional
In short: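 P-388 leukaemia in CD2F1 mice, screened by the NCI Drug Research and Development Program. Dosing was by daily injection for 9 days, up to 25 mg/kg per injection. The read-out was increased life span (ILS), with ILS >25% taken as the minimum for activity.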

Calf thymus DNA [3] = test: Binding affinity to calf thymus DNA assessed as isosbestic point after 30 mins by spectral analysis; format: nucleic-acid assay; details: Bos taurus
Calf thymus DNA [4] = test: Binding affinity to calf thymus DNA after 30 mins by ultracentrifugation method; format: nucleic-acid assay; details: Bos taurus
In short: (§1)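 Drug at about 5×10^-6 M with calf thymus DNA at 0, 1.94, 2.27, 3.35 and 9.45×10^-5 M in pH 7.00 1 M NaCl–0.008 M Tris buffer, equilibrated 30 min, then spun at 150 000g for 6 h at 25 °C. Free drug was measured in the supernatant. Bound drug was measured by dissolving the pellet in 50% DMF and reading A443 against drug in 50% DMF. Repeated at varied drug/DNA ratios.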

Bacillus spizizenii [5] = test: Antibacterial activity against Bacillus subtilis ATCC 6633 at 2.35 ug/ml by cup-plate diffusion assay; format: functional; details: read-out: IZ
In short: (§2)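 Cup-plate agar diffusion with 6-mm stainless steel cylinders on nutrient agar seeded with B. subtilis ATCC 6633, incubated at 37 °C. Activity is read as the zone of inhibition, compared with actinomycin D standards. On repeat assays, test concentrations were adjusted to give zones of roughly the same size as the standards.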

Bacillus spizizenii [6] = test: Antibacterial activity against Bacillus subtilis ATCC 6633 at 5 ug/ml by cup-plate diffusion assay; format: functional; details: read-out: IZ; in short: as §2
Bacillus spizizenii [7] = test: Antibacterial activity against Bacillus subtilis ATCC 6633 at 2.50 ug/ml by cup-plate diffusion assay; format: functional; details: read-out: IZ; in short: as §2
Bacillus spizizenii [8] = test: Antibacterial activity against Bacillus subtilis ATCC 6633 at 1.25 ug/ml by cup-plate diffusion assay; format: functional; details: read-out: IZ; in short: as §2
Calf thymus DNA [9] = test: Binding affinity to calf thymus DNA at DNA/drug ratio of 12:1 after 30 mins by ultracentrifugation method; format: nucleic-acid assay; details: Bos taurus; in short: as §1
Bacillus spizizenii [10] = test: Antibacterial activity against Bacillus subtilis ATCC 6633 at 0.65 ug/ml by cup-plate diffusion assay; format: functional; details: read-out: IZ; in short: as §2
Calf thymus DNA [11] = test: Binding affinity to calf thymus DNA at DNA/drug ratio of 25:1 after 30 mins by ultracentrifugation method; format: nucleic-acid assay; details: Bos taurus; in short: as §1
Calf thymus DNA [12] = test: Binding affinity to calf thymus DNA assessed as reduction in absorbance after 30 mins by spectral analysis; format: nucleic-acid assay; set-up: scale not given: the % may be the effect or the level left; details: Bos taurus
Bacillus spizizenii [13] = test: Antibacterial activity against Bacillus subtilis ATCC 6633 at 3.85 ug/ml by cup-plate diffusion assay; format: functional; details: read-out: IZ; in short: as §2
Bacillus spizizenii [14] = test: Antibacterial activity against Bacillus subtilis ATCC 6633 at 40 ug/ml by cup-plate diffusion assay relative to actinomycin D; format: functional; in short: as §2
Bacillus spizizenii [15] = test: Antibacterial activity against Bacillus subtilis ATCC 6633 at 40 ug/ml by cup-plate diffusion assay; format: functional; details: read-out: IZ; in short: as §2

Compound | Activity (Calf thymus DNA [1]) | Activity (Calf thymus DNA [2]) | Activity (P388) | Activity (Calf thymus DNA [3]) | Ka (Calf thymus DNA [4]) [×10⁶ /M] | zone of inhibition at 2.35 µg/mL (Bacillus spizizenii [5]) [mm] | zone of inhibition at 5 µg/mL (Bacillus spizizenii [6]) [mm] | zone of inhibition at 2.5 µg/mL (Bacillus spizizenii [7]) [mm] | zone of inhibition at 1.25 µg/mL (Bacillus spizizenii [8]) [mm] | Activity (Calf thymus DNA [9]) [%] | zone of inhibition at 0.65 µg/mL (Bacillus spizizenii [10]) [mm] | Activity (Calf thymus DNA [11]) [%] | Activity (Calf thymus DNA [12]) [%] | zone of inhibition at 3.85 µg/mL (Bacillus spizizenii [13]) [mm] | Ratio (Bacillus spizizenii [14]) | zone of inhibition at 40 µg/mL (Bacillus spizizenii [15]) [mm]
COC(=O)[C@H](NC(=O)[C@@H](NC(=O)c1c2nc3c(C(=O)N[C@H](C(=O)N[C@@H](C(=O)OC)C(C)C)[C@@H](C)OC(C)=O)ccc(C)c3oc-2c(C)c(=O)c1N)[C@@H](C)OC(C)=O)C(C)C | inactive | inactive | <=25% | inactive |  |  |  |  |  |  |  |  |  |  |  | 
Cc1c2oc3c(C)ccc(C(=O)N[C@@H]4C(=O)N[C@H](C(C)C)C(=O)N5CCC[C@H]5C(=O)N(C)CC(=O)N(C)[C@@H](C(C)C)C(=O)O[C@@H]4C)c3nc-2c(C(=O)N[C@@H]2C(=O)N[C@H](C(C)C)C(=O)N3CCC[C@H]3C(=O)N(C)CC(=O)N(C)[C@@H](C(C)C)C(=O)O[C@@H]2C)c(N)c1=O [DACTINOMYCIN] (I: T[dV]P[Sar][NMeV] / II: T[dV]P[Sar][NMeV]; ester I:1-I:C, II:1-II:C; linker I:N-II:N via Actinocin(1to9)) | Active | Active | <=25% | Active | 1.56 | 14.3 | 18.2 | 14.5 | 11.1 | 70 | 8.5 | 85 | 30 | 16.6 |  | 
CNC(=O)[C@H](NC(=O)[C@@H](NC(=O)c1c2nc3c(C(=O)N[C@H](C(=O)N[C@@H](C(=O)NC)C(C)C)[C@@H](C)O)ccc(C)c3oc-2c(C)c(=O)c1N)[C@@H](C)O)C(C)C | inactive | inactive | <=25% | inactive |  |  |  |  |  | 17 |  |  |  |  | 1.1 | 8.5
Cc1c2oc3c(C)ccc(C(=O)N[C@H](C(=O)N[C@@H](C(=O)NCCO)C(C)C)[C@@H](C)O)c3nc-2c(C(=O)N[C@H](C(=O)N[C@@H](C(=O)NCCO)C(C)C)[C@@H](C)O)c(N)c1=O | inactive | inactive | <=25% | inactive |  |  |  |  |  |  |  |  |  |  |  | 
Cc1c2oc3c(C)ccc(C(=O)N[C@H](C(=O)N[C@@H](C(=O)O)C(C)C)[C@@H](C)O)c3nc-2c(C(=O)N[C@H](C(=O)N[C@@H](C(=O)O)C(C)C)[C@@H](C)O)c(N)c1=O | inactive | inactive | <=25% | inactive |  |  |  |  |  |  |  |  |  |  | 5.3 | 14.3
COC(=O)[C@@H]1CC(=O)CN1C(=O)[C@H](NC(=O)[C@@H](NC(=O)c1c2nc3c(C(=O)N[C@H](C(=O)N[C@@H](C(=O)N4CC(=O)C[C@H]4C(=O)OC)C(C)C)[C@@H](C)O)ccc(C)c3oc-2c(C)c(=O)c1N)[C@@H](C)O)C(C)C | inactive | inactive | <=25% | inactive |  |  |  |  |  |  |  |  |  |  |  | 
COC(=O)[C@H](NC(=O)[C@@H](NC(=O)c1c2nc3c(C(=O)N[C@H](C(=O)N[C@@H](C(=O)OC)C(C)C)[C@@H](C)O)ccc(C)c3oc-2c(C)c(=O)c1N)[C@@H](C)O)C(C)C | inactive | inactive | <=25% | inactive |  |  |  |  |  |  |  | 30 | 10 |  | 9.6 | 16.6
COC(=O)[C@@H]1CCCN1C(=O)[C@H](NC(=O)[C@@H](NC(=O)c1c2nc3c(C(=O)N[C@H](C(=O)N[C@@H](C(=O)N4CCC[C@H]4C(=O)OC)C(C)C)[C@@H](C)O)ccc(C)c3oc-2c(C)c(=O)c1N)[C@@H](C)O)C(C)C | inactive | inactive | <=25% | inactive |  |  |  |  |  |  |  |  |  |  |  | 
Cc1c2oc3c(C)ccc(C(=O)N[C@H](C(=O)N[C@@H](C(=O)NN)C(C)C)[C@@H](C)O)c3nc-2c(C(=O)N[C@H](C(=O)N[C@@H](C(=O)NN)C(C)C)[C@@H](C)O)c(N)c1=O | inactive | inactive | <=25% | inactive |  |  |  |  |  |  |  |  |  |  |  | 
